The values below come from paper PMC6850587 (Neurogastroenterology and Motility, 2019).

In general, Ki refers to the dissociation constant of the complex between target and ligand, obtained from inhibition or displacement. In general, EC50 refers to the midpoint of the concentration-response curve. In general, IC50 refers to the concentration that inhibits the measured activity by half.

Assay [1] concerns the target T1, recombinant human δ-opioid receptor (Homo sapiens, UniProt P41143). The assay is described as follows: radioligand displacement, [3H]-DADLE. It counts as binding. In general terms: Loss of bound radioactivity is the signal in a displacement assay; it reports binding, not function.
Assay [2] addresses T2, rat recombinant δ-opioid receptor (Rattus norvegicus, UniProt P33533). The assay is described as follows: radioligand displacement, [3H]-DADLE. It counts as binding. The essentials: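 δ-Opioid receptor sites labelled with [³H]-DADLE and displaced by test compound. The IC₅₀ is the concentration inhibiting 50% of specific binding. Ki = IC₅₀/(1 + L/Kd), where L is the radioligand concentration and the radioligand Kd comes from Scatchard plot analysis. Duplicate measurements in two or three independent experiments; data where fitting failed were excluded.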

The target of assay [3] is T2, rat recombinant δ-opioid receptor. The assay is described as follows: […]-GTPγS binding functional assay. It counts as biochemical. Conditions: antagonist mode, against agonist. In general terms: Binding of GTPγS marks nucleotide exchange on a G protein.
Assay [4] addresses T3, recombinant human μ-opioid receptor (Homo sapiens, UniProt P35372). The assay is described as follows: radioligand displacement, [3H]-DAMGO. Format: binding.
Assay [5] has as its target T4, recombinant human κ-opioid receptor (Homo sapiens, UniProt P41145). The assay can be described thus: […]-GTPγS binding functional assay. Conditions: antagonist mode, against agonist. Format: biochemical.
The target in assay [6] is T1, recombinant human δ-opioid receptor. The assay is described as follows: […]-GTPγS binding functional assay. Format: biochemical.
The target of assay [7] is T3, recombinant human μ-opioid receptor. The assay is described as follows: […]-GTPγS binding functional assay. It counts as biochemical. The settings on record: antagonist mode, against agonist.
Assay [8] addresses T4, recombinant human κ-opioid receptor. The assay is described as follows: […]-GTPγS binding functional assay. It counts as biochemical.
In assay [9] the target is T5, rat recombinant μ-opioid receptor (Rattus norvegicus, UniProt P33535). The assay is described as follows: radioligand displacement, [3H]-DAMGO. Format: binding.
T5 sequence (P33535 whole entry): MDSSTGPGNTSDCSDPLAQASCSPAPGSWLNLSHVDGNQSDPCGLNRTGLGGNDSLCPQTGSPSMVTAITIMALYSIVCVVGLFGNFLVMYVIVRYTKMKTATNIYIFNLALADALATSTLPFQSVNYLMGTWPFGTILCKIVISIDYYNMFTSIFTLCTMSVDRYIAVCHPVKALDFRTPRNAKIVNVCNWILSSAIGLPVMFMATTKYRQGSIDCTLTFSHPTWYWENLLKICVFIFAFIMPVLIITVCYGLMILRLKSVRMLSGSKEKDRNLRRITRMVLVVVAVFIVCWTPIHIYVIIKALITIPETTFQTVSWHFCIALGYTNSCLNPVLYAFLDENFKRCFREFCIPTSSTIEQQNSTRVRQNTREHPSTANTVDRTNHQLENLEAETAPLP
Assay [10] concerns the target T4, recombinant human κ-opioid receptor. The assay is described as follows: radioligand displacement, [3H]-U-69, […]. It counts as binding.
Assay [11] has as its target T6, rat recombinant κ-opioid receptor (Rattus norvegicus, UniProt P34975). The assay can be described thus: […]-GTPγS binding functional assay. Format: biochemical. Conditions: antagonist mode, against agonist.
The target in assay [12] is T5, rat recombinant μ-opioid receptor. The assay is described as follows: […]-GTPγS binding functional assay. It counts as biochemical.
The target in assay [13] is T6, rat recombinant κ-opioid receptor. The assay is described as follows: […]-GTPγS binding functional assay. It counts as biochemical.
In assay [14] the target is T1, recombinant human δ-opioid receptor. The assay is described as follows: […]-GTPγS binding functional assay. It counts as biochemical. Conditions: antagonist mode, against agonist.
The target of assay [15] is T6, rat recombinant κ-opioid receptor. The assay is described as follows: […]-GTPγS binding functional assay. It counts as biochemical. This is another data set of the same source.
In assay [16] the target is T3, recombinant human μ-opioid receptor. The assay can be described thus: […]-GTPγS binding functional assay. Format: biochemical.
Assay [17] addresses T5, rat recombinant μ-opioid receptor. The assay can be described thus: […]-GTPγS binding functional assay. It counts as biochemical. Conditions: antagonist mode, against agonist.
Assay [18] concerns the target T2, rat recombinant δ-opioid receptor. The assay can be described thus: […]-GTPγS binding functional assay. It counts as biochemical.

T6 sequence (P34975 whole entry): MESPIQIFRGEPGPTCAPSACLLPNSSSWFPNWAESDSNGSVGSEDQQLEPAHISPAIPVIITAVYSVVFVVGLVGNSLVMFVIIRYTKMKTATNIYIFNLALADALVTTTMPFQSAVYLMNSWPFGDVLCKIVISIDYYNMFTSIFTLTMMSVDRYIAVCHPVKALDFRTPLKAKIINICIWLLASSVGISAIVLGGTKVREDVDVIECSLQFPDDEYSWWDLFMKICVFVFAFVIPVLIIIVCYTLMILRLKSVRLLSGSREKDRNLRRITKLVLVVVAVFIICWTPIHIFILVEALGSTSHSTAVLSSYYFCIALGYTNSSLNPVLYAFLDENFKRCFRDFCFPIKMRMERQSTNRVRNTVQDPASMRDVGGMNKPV
T1 sequence (P41143 whole entry): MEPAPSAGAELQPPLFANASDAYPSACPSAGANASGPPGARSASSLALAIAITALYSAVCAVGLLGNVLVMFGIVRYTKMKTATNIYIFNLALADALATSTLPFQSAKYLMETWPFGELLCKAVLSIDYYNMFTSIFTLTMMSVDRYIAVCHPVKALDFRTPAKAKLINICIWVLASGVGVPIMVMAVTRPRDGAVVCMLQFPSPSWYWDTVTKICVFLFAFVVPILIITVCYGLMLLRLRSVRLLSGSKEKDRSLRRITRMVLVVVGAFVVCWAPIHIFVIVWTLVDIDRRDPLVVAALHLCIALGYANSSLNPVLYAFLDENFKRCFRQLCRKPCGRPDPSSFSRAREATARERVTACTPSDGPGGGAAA
T2 sequence (P33533 whole entry): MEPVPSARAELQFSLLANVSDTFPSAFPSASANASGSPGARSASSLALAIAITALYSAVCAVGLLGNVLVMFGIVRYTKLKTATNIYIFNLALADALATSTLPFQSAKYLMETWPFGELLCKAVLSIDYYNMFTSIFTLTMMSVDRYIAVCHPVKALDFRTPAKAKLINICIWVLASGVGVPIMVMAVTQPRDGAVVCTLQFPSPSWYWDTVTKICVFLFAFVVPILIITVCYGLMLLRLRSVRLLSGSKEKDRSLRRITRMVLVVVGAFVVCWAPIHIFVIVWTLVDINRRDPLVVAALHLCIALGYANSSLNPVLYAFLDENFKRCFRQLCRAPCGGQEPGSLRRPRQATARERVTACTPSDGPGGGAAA
T4 sequence (P41145 whole entry): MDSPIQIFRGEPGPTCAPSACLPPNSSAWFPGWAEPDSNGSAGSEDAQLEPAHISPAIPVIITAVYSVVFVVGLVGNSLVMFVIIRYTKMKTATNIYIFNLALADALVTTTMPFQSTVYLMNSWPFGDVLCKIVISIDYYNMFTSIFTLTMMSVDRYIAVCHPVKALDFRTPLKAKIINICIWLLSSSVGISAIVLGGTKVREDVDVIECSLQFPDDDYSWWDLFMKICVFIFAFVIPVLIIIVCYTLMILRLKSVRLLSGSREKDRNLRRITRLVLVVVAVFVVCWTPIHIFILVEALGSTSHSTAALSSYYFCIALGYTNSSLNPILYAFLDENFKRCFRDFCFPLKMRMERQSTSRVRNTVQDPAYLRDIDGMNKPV
T3 sequence (P35372 whole entry): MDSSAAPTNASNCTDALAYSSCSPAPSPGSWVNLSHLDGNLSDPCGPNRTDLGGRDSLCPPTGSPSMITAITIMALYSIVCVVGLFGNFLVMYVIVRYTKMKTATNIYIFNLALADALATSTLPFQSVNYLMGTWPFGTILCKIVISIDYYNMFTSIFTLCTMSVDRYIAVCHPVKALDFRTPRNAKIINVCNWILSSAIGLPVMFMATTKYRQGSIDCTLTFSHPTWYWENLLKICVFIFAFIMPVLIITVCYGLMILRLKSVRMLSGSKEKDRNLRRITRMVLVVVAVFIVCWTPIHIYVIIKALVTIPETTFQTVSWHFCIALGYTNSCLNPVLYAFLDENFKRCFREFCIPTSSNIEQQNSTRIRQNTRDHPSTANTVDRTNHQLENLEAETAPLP

Take `CC(C)(NC(=O)C1=C(O)[C@@H]2Oc3c(O)ccc4c3[C@@]23CCN(CC2CC2)[C@H](C4)[C@]3(O)C1)c1nc(-c2ccccc2)no1` [naldemedine]: the Ki in [1] was 0.43 ± 0.08 nM; in assay [2], 0.96 ± 0.06 nM; in assay [4], 0.34 ± 0.03 nM; in assay [9], 1.4 ± 0.24 nM; in assay [10], 0.94 nM. Also, the “Antagonist activity (nmol L^-1) / δ” value in assay [3] came to 0.22 ± 0.02 nmol/L; in assay [14], 0.27 ± 0.03 nmol/L. The “Antagonist activity (nmol L^-1) / κ” value in [5] came to 0.44 nmol/L; in assay [11] it was 0.49 ± 0.02 nmol/L. For the same compound, the EC50 in assay [6], in assay [8], in assay [12], in assay [13], in assay [16] and in assay [18] was greater than 10000 nM each time. The figures for the “Antagonist activity (nmol L^-1) / μ” value in assay [7] and in [17] were 0.50 ± 0.05 nmol/L and 0.56 ± 0.02 nmol/L, respectively. The IC50 in [15] is 12.2 ± 0.57 nM.
